Tested on: MS2 coat protein
Test: apparent Kd, MS2 coat protein; higher = weaker binding; RNA-MaP array; tryptophan 2.4 mM where present
Method in brief: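 The apparent Kd is reported as the median of filtered per-cluster binding-curve fits. To get these curves, designs transcribed by stalled E. coli RNA polymerase on Illumina sequencing-chip clusters were titrated with SNAP-549-labelled MS2 coat protein from 0.7 or 1.5 nM, doubling to 3 µM. Titrations were run without and then with constant ligand in 100 mM Tris-HCl pH 7.5, 80 mM KCl, 4 mM MgCl2, BSA, DTT, yeast tRNA and Tween-20, and green signal was normalised to red-channel RNA signal and control-cluster median Fmax.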

[1] = designed as: OFF switch for tryptophan, no ligand
[2] = ligand present: tryptophan, designed as: OFF switch for tryptophan
[3] = designed as: ON switch for tryptophan, no ligand
[4] = ligand present: tryptophan, designed as: ON switch for tryptophan

Row | Sequence | apparent Kd [1] [nM] | apparent Kd [2] [nM] | apparent Kd [3] [nM] | apparent Kd [4] [nM]
1 | AAUGUAUGGCACAUGAGGAUCACCCAUGUGCGAGGACCGGUACGGCCGCCACUCGGUCCUGGGAUCUUACCACUAUACAUUAAUG | 10 | 13.1 | – | –
2 | AGAGCAUUGACGGCCGCCACUCAUGUCACAUGAGGAUCACCCAUGUGAUGGGUGAUCGCCCGGUUGAGGACCGGGUCAAUGCUCA | – | – | 43 | 28.5
3 | AAUGUGAAGGCGGCCGCCACUGAUAAUAGACAUGAGGAUCACCCAUGUAUAAAUCCUCAAUAAGACAGGACCGGGCCAACUACGU | 105 | 125 | – | –
4 | GCCGCGGCCGCGAUACACAUGGGUAUGUAACGAGGACCGGUACGGCCGCCACUCGAGAUAAUGUACAUGAGGAUCACCCAUGUAC | 11.5 | 13.3 | – | –
5 | GAGGAAACUCACAUGAGGAUCACCCAUGUACGAGGACCGGUACGGCCGCCACUCGAAACCAUGGGCGGUUGUACAUGGAAACAUG | 24.8 | 74.8 | – | –
6 | AAACAUGAGGAUCACCCAUGUCCUCCUGUCCGAGGACCGGUACGGCCGCCACUCGGUUCUCGGGAGGAUGGUCAAAGACUAUCCA | – | – | 290 | 253
7 | GAUUAAACAUGAGGAUCACCCAUGUAUAUACGAGGACCGGUACGGCCGCCACUCGUAAACGAGUAUCCUCGAAUAAACAUGAUAA | – | – | 134 | 42.7
8 | ACAUGAGGAUCACCCAUGUGUGUAAAUCCUCGAGGACCGGUACGGCCGCCACUCGAACGAGUGUAAGUUGAAUGUAACAUUCAAC | – | – | 85.5 | 33.7
9 | AACAUACAAUAAUAGGUGGAUAUAAGGCGGCGAGGACCGGUACGGCCGCCACUCGCGUACAUGAGGAUCACCCAUGUCUGAAACU | – | – | 23.2 | 28.1
10 | AGCUACUCGUUCCUCAUGUACGAGUGGCAACGAGGACCGGUACGGCCGCCACUCGAAUAAACAUGAGGAUCACCCAUGUACAAAU | – | – | 54.6 | 120
11 | CACGAAAGAUCGGCCGCCACUAUUUGAUGUGUUCUUUCACAUGAGGAUCACCCAUGUUCUUUCUUUAGGACCGGGAUUGAGCGUG | 99.4 | 49.5 | – | –
12 | AUAACAUGAGGAUCACCCAUGUAUUGGUUACGAGGACCGGUACGGCCGCCACUCGUAUUAUAGUGGUAUUUUGUUUAUAUGAUAA | – | – | 12.6 | 14.1
13 | AAGCUUCGCAUAGGAAAACUAUGUGAAGCUCGAGGACCGGUACGGCCGCCACUCGUCCUCAACAUGAGGAUCACCCAUGUAAUAA | 22.5 | 28.2 | – | –
14 | UUAUAAGUACCGGUCCUCAGAUCCUCAUGACGAGGACCGGUACGGCCGCCACUCGAAACAUGAGGAUCACCCAUGUAAUAAUAAU | 24.2 | 21.5 | – | –
15 | AGCAACAAGUCGGCCGCCACUCAUAUUACAUGAGGAUCACCCAUGUUUACAUCAAGGUCAUAAUAGAGGACCGGGACAGUUGCAU | – | – | 34.1 | 23.7
16 | AGGUGCUGAUCGGCCGCCACUGAGAGGACGUGAACUUUAGCUGGUUACAUGAGGAUCACCCAUGUCAGGACCGGGAUUAGUUUGC | 9.26 | 17.4 | – | –
17 | GGGCGCGUGGACCGGCGUGCUCCGCUCCGUCGAGGACCGGUACGGCCGCCACUCGACAUGAGGAUCACCCAUGUGUGAGCUCGCG | 55.2 | 281 | – | –
18 | UACAUGAGGAUCACCCAUGUCCCAUGUGAACGAGGACCGGUACGGCCGCCACUCGAAUAAGGCGGCACAUGAGGAUCACCCACAU | – | – | 284 | 712
19 | UGUCAGCGAAAGUUGACAUGCAGUGCCGGUCGAGGACCGGUACGGCCGCCACUCGAUCUCUCGUACAUGAGGAUCACCCAUGUCG | – | – | 13.4 | 13.8
20 | GAGUAGAAGACGGCCGCCACUAAACAUGAGGAUCACCCAUGUCGUGAUCCGUUACCUAGAGUAGAUAGGACCGGGUCAUAUAGUC | 30.4 | 30.9 | – | –

Row | Sequence | apparent Kd [1] [nM] | apparent Kd [2] [nM] | apparent Kd [3] [nM] | apparent Kd [4] [nM]
21 | UGGAGUAGGACGGCCGCCACUAUACAAUGUGUAUACAUGAGGAUCACCCAUGUAAUCCUCGGAGAUAGGACCGGGUCAAGUUGUG | 53.6 | 50.5 | – | –
22 | UAAACUACACAUGAGGAUCACCCAUGUGGCCGAGGACCGGUACGGCCGCCACUCGUGUGUUAAUAAAAGAACUGCAAGAUUCUUU | – | – | 126 | 92.6
23 | AUGCAGAGCACGGCCGCCACUCCAUGUAUACAUGAGGAUCACCCAUGUAAUUUGUAUUUUUUAUAGAGGACCGGGUGAAAUGCAA | – | – | 34.3 | 18.2
24 | AGAUGAGUCACGGCCGCCACUCACUUCAGGUUCACCCUUGGUUAACAUGAGGAUCACCCAUGUGGGAGGACCGGGUGAUGAGCAU | 16.2 | 12.8 | – | –
25 | UUUGACGGCGAUCUGGGUUUACCAGAUCGGCGAGGACCGGUACGGCCGCCACUCGUGUUUCUUUGACAUGAGGAUCACCCAUGUA | – | – | 39.1 | 18.4
26 | GGCACAUAGUCGGCCGCCACUAGAAUAAGAAGGGAAAACAUGAGGAUCACCCAUGUAAAAGGGACUAGGACCGGGACUAUGUGCC | 13.9 | 13 | – | –
27 | AGUACAUGAGGAUCACCCAUGUGCCGGUAACGAGGACCGGUACGGCCGCCACUCGAUGUACCUCAAUUUGAUUGAGAUAAGAAAA | – | – | 41 | 17.4
28 | CUACAUUUGUAGAAACCGGUCAACAUUAUUCGAGGACCGGUACGGCCGCCACUCGUAUAUUUUAAUACAUGAGGAUCACCCAUGU | – | – | 11.6 | 12.1
29 | UUCUUUGACGAUCUGGGUUUACCAGAUCGACGAGGACCGGUACGGCCGCCACUCGUGUUUUCUUUACAUGAGGAUCACCCAUGUU | – | – | 16.4 | 15.6
30 | UGUAGUACCAGACAUGAGGAUCACCCAUGUCGAGGACCGGUACGGCCGCCACUCGGCAGUUUGCGUCCUCAGGUACUCCGGGUAA | 13 | 15 | – | –
31 | AAAGCCACUUCGGCCGCCACUACAACAUGAGGAUCACCCAUGUACCUCGUGUACGGUCCGAGGAGUAGGACCGGGAAGUGGUGGA | – | – | 132 | 52.8
32 | GAUAUGGAAACAUGUCAGAUCCUUACCGGUCGAGGACCGGUACGGCCGCCACUCGAAAAUAAUAAACAUGAGGAUCACCCAUGUA | 14.4 | 32 | – | –
33 | CGAAUAUAGACGGCCGCCACUCUACAAACAUGAGGAUCACCCAUGUUCACAUAGAGGAAACUCAUGAGGACCGGGUCAUAGGCUU | – | – | 23.4 | 20
34 | UCCUGCAGAGCGGCCGCCACUGUAUUGCGUGAGGAUGACCCAACAUGAGGAUCACCCAUGUUGUUUAGGACCGGGCUUGCCACGA | 14.2 | 15.5 | – | –
35 | UAUCGUCAGACGGCCGCCACUAGAACAUGAGGAUCACCCAUGUACGGCCGCCCGGUAUGGGUGUCUAGGACCGGGUCUGACGAAU | 30.4 | 39 | – | –
36 | GAUCGACAAAACGUCUAGGAAAACUAGACGCGAGGACCGGUACGGCCGCCACUCGUCCUCACAUGAGGAUCACCCAUGUACGAUC | 31.5 | 177 | – | –
37 | UAAUAAGUGCCGGUUCUCAGAUCCUCAUGUCGAGGACCGGUACGGCCGCCACUCGAAACAUGAGGAUCACCCAUGUAAUAAUAAU | 51.8 | 34.1 | – | –
38 | UACUUGCUGACGGCCGCCACUAGAACAUGAGGAUCACCCAUGUACCCGGUCCUAAUCCUCAUGACUAGGACCGGGUCAGCAAGAU | 22.4 | 21.5 | – | –
39 | GGAGUCGUCACGGCCGCCACUGCGGUGGUGUGACAUGAGGAUCACCCAUGUUGUCAUGCGGCCCUUAGGACCGGGUGUCGGUUCC | 51.5 | 59.1 | – | –
40 | AUAUAUACAUGAGGAUCACCCAUGUUAUUACGAGGACCGGUACGGCCGCCACUCGAUAGAGUAGAAGUAAAUUUUAAUUCAUGUA | – | – | 14.5 | 13

Source: the EternaBench riboswitch data
